≈ marks a conversion by molar mass, not a printed value. Calls of active or inactive are those of the source. The rule behind the calls is not given here.
Assays:
Staphylococcus aureus [1] = test: Antibacterial activity against methicillin-resistant Staphylococcus aureus 459 at pH 7.4; assay type: functional
How it was run: (§1)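 MRSA clinical isolate 459 (penicillinase-negative, mecA-positive) grown in Mueller-Hinton broth with 2% NaCl; MIC determined in broth adjusted to pH 5.5 or 7.4, inoculum 10^6 CFU/ml of exponential-phase bacteria, 24-h incubation.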

Staphylococcus aureus [2] = test: Antibacterial activity against methicillin-resistant Staphylococcus aureus 459 at pH 5.5; assay type: functional; how it was run: as §1
Staphylococcus aureus [3] = test: Antimicrobial activity against methicillin-susceptible Staphylococcus aureus ATCC 25923 after phagocytosis by human THP1 macrophages assessed as reduction in bacterial count at pH 5.5 after 24 hrs; assay type: functional, organism-based; conditions: ATCC 25923, THP-1, 24 h
Staphylococcus aureus [4] = test: Antimicrobial activity against methicillin-resistant Staphylococcus aureus […] after phagocytosis by human THP1 macrophages assessed as reduction in bacterial count at pH 7.4 after 24 hrs; assay type: functional, organism-based; conditions: THP-1, 24 h
Staphylococcus aureus [5] = test: Antimicrobial activity against methicillin-susceptible Staphylococcus aureus ATCC 25923 after phagocytosis by human THP1 macrophages assessed as reduction in bacterial count after 24 hrs; assay type: functional, organism-based; conditions: ATCC 25923, THP-1, 24 h
How it was run: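 THP-1 human macrophage-like cells allowed to phagocytose S. aureus for 1 h, then exposed 24 h to a wide range of extracellular total-drug concentrations; controls given gentamicin at 0.5× MIC. Response is log10 CFU change from original inoculum; Hill equation fitted by nonlinear regression for EC50, Emax and static concentration; means of three independent determinations.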

Staphylococcus aureus [6] = test: Antimicrobial activity against methicillin-resistant Staphylococcus aureus ATCC 33591 after phagocytosis by human THP1 macrophages assessed as reduction in bacterial count after 24 hrs; conditions: ATCC 33591, THP-1, 24 h
Staphylococcus aureus [7] = test: Antimicrobial activity against Staphylococcus aureus assessed as reduction in bacterial count at pH 5.5 after 24 hrs
Staphylococcus aureus [8] = test: Antimicrobial activity against methicillin-susceptible Staphylococcus aureus ATCC 25923 after phagocytosis by human THP1 macrophages assessed as reduction in bacterial count at pH 7.4 after 24 hrs; assay type: functional, organism-based; conditions: ATCC 25923, THP-1, 24 h
Staphylococcus aureus [9] = test: Reversal bacterial susceptibility against methicillin-resistant Staphylococcus aureus ATCC 33591 after phagocytosis by human THP1 macrophages assessed as bacterial count in presence of 10 mM ammonium chloride after 24 hrs; assay type: functional, organism-based
How it was run: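 Infected THP-1 macrophages (MRSA ATCC 33591) given 10 mM ammonium chloride after phagocytosis together with meropenem 50 mg/liter or cloxacillin 8 mg/liter (total drug), incubated 24 h; controls with gentamicin 0.5× MIC; CFU counted; means of three independent determinations.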

Staphylococcus aureus [10] = test: Induction of mecA/16S rRNA ratio in methicillin-resistant Staphylococcus aureus ATCC 33591 at 0.5 times MIC at pH 7.4 after 5 hrs; assay type: functional
Staphylococcus aureus [11] = test: Induction of mecA/16S rRNA ratio in methicillin-resistant Staphylococcus aureus ATCC 33591 at 0.5 times MIC at pH 5.5 after 5 hrs; assay type: functional

Row | SMILES | MIC (Staphylococcus aureus [1]) [mg/L] | MIC (Staphylococcus aureus [2]) [mg/L] | EC50 (Staphylococcus aureus [3]) [mg/L] | EC50 (Staphylococcus aureus [4]) [mg/L] | EC50 (Staphylococcus aureus [5]) [mg/L] | EC50 (Staphylococcus aureus [6]) [mg/L] | EC50 (Staphylococcus aureus [7]) [mg/L] | EC50 (Staphylococcus aureus [8]) [mg/L] | Activity (Staphylococcus aureus [9]) | Ratio (Staphylococcus aureus [10]) | Ratio (Staphylococcus aureus [11])
1 | Cc1onc(-c2ccccc2Cl)c1C(=O)N[C@@H]1C(=O)N2[C@@H]1SC(C)(C)[C@@H]2C(=O)O [CLOXACILLIN] | 0.125 (≈ 0.287 µM) | 0.03 (≈ 0.0688 µM) | 0.22 (≈ 0.505 µM) | 16.9 (≈ 38.8 µM) | 0.27 (≈ 0.619 µM) | 0.23 (≈ 0.528 µM) | 0.07 (≈ 0.161 µM) | 0.35 (≈ 0.803 µM) | inactive | – | –
2 | C[C@@H](O)[C@H]1C(=O)N2C(C(=O)O)=C(S[C@@H]3CN[C@H](C(=O)Nc4cccc(C(=O)O)c4)C3)[C@H](C)[C@H]12 [ERTAPENEM] | – | – | – | – | – | – | – | – | – | 0.79 | 0.67
3 | C[C@@H](O)[C@H]1C(=O)N2C(C(=O)O)=C(S[C@@H]3CN[C@H](C(=O)N(C)C)C3)[C@H](C)[C@H]12 [MEROPENEM] | – | – | 0.2 (≈ 0.522 µM) | – | 0.14 (≈ 0.365 µM) | 0.16 (≈ 0.417 µM) | 0.33 (≈ 0.861 µM) | 0.29 (≈ 0.756 µM) | inactive | – | –
4 | Cc1onc(-c2ccccc2)c1C(=O)N[C@@H]1C(=O)N2[C@@H]1SC(C)(C)[C@@H]2C(=O)O [OXACILLIN] | 1 (≈ 2.49 µM) | 0.03 (≈ 0.0747 µM) | – | – | – | – | – | – | – | – | –
5 | CC1(C)S[C@@H]2[C@H](NC(=O)Cc3ccccc3)C(=O)N2[C@H]1C(=O)O [PENICILLIN G] | 0.25 (≈ 0.748 µM) | 0.03 (≈ 0.0897 µM) | – | – | – | – | – | – | – | – | –

Source: ChEMBL document CHEMBL1144465, “Role of acidic pH in the susceptibility of intraphagocytic methicillin-resistant Staphylococcus aureus strains to meropenem and cloxacillin” (Antimicrob Agents Chemother, 2007)
